pIC50: −log10 of the molar value. Activity calls are given as the source filed them. No cut-off for these calls is given here.
Tests used:
[1] = molecular target: T1, Aldo-keto reductase family 1 member B1 (Rattus norvegicus, UniProt P07943); assay: Inhibition of aldose reductase (or polyol accumulation) in isolated rat sciatic nerve by compound at 10e-5 M concentration; type: tissue-based
Procedure, shortened: (§1)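 Isolated rat sciatic nerve incubated in vitro with compound, with polyol accumulation as read-out. Percent inhibition of polyol accumulation recorded at 1 × 10⁻⁵ M.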

[2] = molecular target: T1, Aldo-keto reductase family 1 member B1; assay: Inhibition of aldose reductase (or polyol accumulation) in isolated rat sciatic nerve by compound at (10E-5) M concentration; type: tissue-based; procedure, shortened: as §1
[3] = molecular target: Aldo-keto reductase family 1 member B1 (Bos taurus, UniProt P16116); assay: In vitro inhibition of bovine lens aldose reductase
[4] = test system: Rattus norvegicus; assay: Inhibition of galactitol accumulation in lens of rats, by 76 mg/kg of compound; NS=Not significant; type: functional, organism-based; set-up: dose 76 mg/kg; settings: Lens of camera-type eye
Procedure, shortened: (§2)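 Rats were fed 20% galactose chow for 4 days with drug, at the dose given in mg/kg. Galactitol was measured in lens and sciatic nerve, and percent inhibition was calculated against galactosemic control rats.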

[5] = molecular target: T1, Aldo-keto reductase family 1 member B1; assay: Inhibition of aldose reductase (or polyol accumulation) in isolated rat sciatic nerve by compound at 10E-5 M concentration; IA means Not Active; type: tissue-based; procedure, shortened: as §1
[6] = test system: Rattus norvegicus; assay: Inhibition of galactitol accumulation in lens of rats, by 159 mg/kg of compound; NS means Not Significant; type: functional, organism-based; set-up: dose 159 mg/kg; settings: Lens of camera-type eye; procedure, shortened: as §2
[7] = test system: Rattus norvegicus; assay: Inhibition of galactitol accumulation in sciatic nerve of rats, by 159 mg/kg of compound; NS means Not Significant.; type: functional, organism-based; set-up: dose 159 mg/kg; procedure, shortened: as §2

SMILES | pIC50 [1] | pIC50 [2] | pIC50 [3] | inhibition [4] | IC50 [5] | inhibition [6] | inhibition [7]
COc1ccc2c(C(=S)N(C)CC(=O)O)cccc2c1C(F)(F)F [TOLRESTAT] | 6.27 | – | – | – | – | – | –
CC1=C(CC(=O)O)c2cccc3cccc(c23)C1=O | – | 5.60 | 6.62 | inactive | – | – | –
CN(CC(=O)O)C(=S)c1cccc2ccccc12 | – | – | 6.14 | – | Not Active | inactive | inactive
